STAT3 act-1 = IL-6 driven STAT3 reporter potentiators, primary screen, U3A cells, luciferase, luminescence, MLSCN library. IL-6 STAT3-luciferase reporter; 100% = signal with IL-6 EC80 alone. activation (% of control), % at 5.6 µM. 190,000 compounds, 0.91% hits;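 active means activation above the screen-wide mean of compound activation plus 3 SD, cut at about 130% in these data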;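 further: 0% = background luminescence of wells with medium and substrate only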
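Material: STAT1-lacking human U3A cells, STAT3 luciferase reporter | Benchmarks: IL-6-only wells as 100% reference | Probe or stimulus: IL-6 (33 ng/mL) | Timing: Compound 1 h, then IL-6 6 h at 37 °C | Detection: Luminescence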
STAT1 blocker = STAT1 signaling inhibitors, primary screen, cell-based, HTS, luciferase reporter. NIH 3T3 STAT1-luciferase reporter, IFN-gamma, luminescence. inhibition, % at 5.5 µM. 200,000 compounds, 0.35% hits;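 active means inhibition above a set limit, the mean inhibition across all tested compounds plus 3 SD, cut at about 34% in these data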;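 further: 0% = IFN-gamma with DMSO and 100% = IFN-gamma with 300 µM nifuroxazide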
MT stabilize HCS = microtubule stabilizers in HeLa cells, primary screen, imaging, high-content imaging | 200,000 compounds, 0.83% hits | HeLa tubulin immunostaining HCS, 24 h; share of cells brighter than vehicle mean+2SD | % tubulin-high responders, % at 10 µM | AID 2205, 2009;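 active means plate Z-score above 3 for both tubulin-high and condensed-nucleus cell shares, with cell loss under 80%, at 10 µM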;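 further: anti alpha tubulin signal scored within the nucleus-defined area of each cell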
b-catenin transl = modulators of beta-catenin nuclear translocation, primary screen, imaging, HeLa cells, immunofluorescence, high-content. nuclear translocation activity, % at 5 µM. 190,000 compounds, 0.3% hits. AID 1665, 2009;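 active means nuclear translocation activity above 50% at 5 µM, with a well cell count of 50 or more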;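 further: per-cell ratio of nuclear to cytoplasmic median beta-catenin stain intensity; plate controls were DMSO negative control for no effect and GSK-3 inhibitor IX positive control for full effect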
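Technique: fluorescence imaging of beta-catenin antibody stain plus DAPI / Material: human HeLa cell line / Incubation: compound treatment 24 h, 37°C, 5% CO2 / Read-out basis: % activation of per-cell nuclear versus cytoplasmic median beta-catenin signal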
STAT3 inh = IL-6 driven STAT3 reporter inhibitors, primary screen, U3A cells, luciferase, luminescence, MLSCN library; 190,000 compounds, 0.89% hits; inhibition, % at 5.5 µM; AID 862, 2007; IL-6 STAT3-luciferase reporter; host cell line lacks STAT1;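 active means inhibition above the mean inhibition across all screened compounds plus 3 SD, cut at about 44% in these data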;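 further: 0% = DMSO only wells and 100% = 100 µM nifuroxazide control wells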
STAT3 act-2 = STAT3 reporter potentiators, retest of hits, confirmation, U3A cells, luciferase, luminescence; potentiation (% of control), % at 5.7 µM; IL-6 potentiation; U3A cells lack STAT1; 100 means same as IL-6 alone; 1,200 compounds, 64% hits; shares compounds with STAT3 act-1;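 active means percent activation of the STAT3 luciferase reporter above a set limit taken from the earlier primary screen, cut at about 130% in these data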;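 further: 0% = background signal of medium plus substrate and 100% = median of IL-6 with DMSO wells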
NFkB act 2 = NF-kB reporter activators in human cells, counter-screen for STAT3 activator project. shares compounds with STAT3 act-1. NF-kappaB reporter activation. activation (% of control), % at 5.7 µM. 1,200 compounds, 11% hits. AID 1309, 2008; in the data active means activation above about 120%;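 further: reporter induced by TNF-alpha stimulation; 100% = median of stimulated DMSO wells and 0% = no signal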
STAT1 act = STAT1 reporter activators, IFN-gamma induced, counter-screen for STAT3 activator project, cell-based, NIH 3T3, luciferase luminescence. shares compounds with STAT3 act-1. NIH 3T3 STAT1-luciferase reporter. activation (% of control), % at 5.7 µM. 1,200 compounds, 13% hits. AID 1318, 2008;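 active means activation above the solvent-only control well mean plus 3 SD, set per screening run, cut at about 120% in these data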;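 further: 100% = IFN-gamma with DMSO median signal so 100% means no change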
Active calls of the source: *; x = no result shown. Shown are actives, neighbours in structure and some others; about 2.4% of the full set was active somewhere.

SMILES	STAT3 act-1	STAT1 blocker	MT stabilize HCS	b-catenin transl	STAT3 inh	STAT3 act-2	NFkB act 2	STAT1 act
COc1cccc(CN2CCN(Cc3cc4ccccc4[nH]3)CC2CCO)c1 (stereo unspecified)	x	x	x	0.5	x	x	x	x
COc1ccc(Nc2nc(C)cc(C)c2C#N)cc1	137.2*	-0.1	3.6	x	-44.0	149.9*	106.8	112.5
C/C(=N\Nc1nc(-c2cc(C)ccc2C)cs1)c1cc2c(ccc3ccccc32)oc1=O	146.4*	1.5	6.3	0.1	-46.7	106.5	100.2	94.8
O=C(NC(=Nc1nc2ccccc2o1)NC(=O)c1ccccc1)c1ccccc1	85.7	5.4	1.2	-1.8	19.7	x	x	x
Cc1ccc2nc(-c3sc4nc(C)ccc4c3N)[nH]c2c1	81.8	-19.1	5.0	1.6	23.1	x	x	x
O=C(COC(=O)c1ccc2c(c1)C(=O)N(Cc1ccncc1)C2=O)Nc1ccccc1[N+](=O)[O-]	138.2*	11.8	2.2	-0.7	-45.2	146.6*	107.4	96.1
CN(Cc1ccccc1)C(=O)CSc1nc2cc(C(=O)N3CCC(C(N)=O)CC3)ccc2c(=O)n1-c1ccccc1	x	x	x	0.0	x	x	x	x
Cc1cc(C)nc(/N=C(\N)Nc2ccc(F)c([N+](=O)[O-])c2)n1	92.8	-1.9	1.7	x	18.4	x	x	x
COc1ccc(OC)c(C2=C/C(=C/c3ccccn3)C(=O)O2)c1	102.2	-2.9	4.1	-0.4	9.4	x	x	x
CCOCCCNC(=O)Cn1cnc2sc(C)c(S(=O)(=O)N3CCN(c4ncccn4)CC3)c2c1=O	99.6	0.1	1.6	0.7	8.9	x	x	x
COc1cc2c(cc1NC(=O)C(C)OC(=O)c1ccc(S(=O)(=O)Nc3ccccc3Cl)cc1)oc1ccccc12 (stereo unspecified)	140.9*	-3.8	5.4	-1.8	-40.7	128.2	106.5	103.8
Cn1c(CN2CCN(c3cccc(Cl)c3)CC2)nc2ccccc21	138.6*	4.0	4.6	2.8	-41.9	123.4	108.0	104.4
CCOc1ccc(CN2CCN(Cc3cc4ccccc4[nH]3)CC2CCO)cc1 (stereo unspecified)	143.1*	14.5	2.5	1.9	-42.2	191.2*	112.5	108.9
CN(C)/C=N/C(=S)Nc1ccc(Br)cc1F	104.2	-35.2	2.5	-4.3	-3.8	x	x	x
COc1ccccc1-c1n[nH]c(=S)n1N	91.3	5.8	4.4	-1.0	14.9	x	x	x
CCNc1nc(NCC)n2c(SC(C(=O)Nc3cc(C)ccc3OC)c3ccccc3)nnc2n1 (stereo unspecified)	82.8	14.8	1.8	0.9	22.0	x	x	x
N/C(=N\NC(=O)c1ccc(F)cc1)c1cc2ccccc2oc1=O	146.5*	0.3	1.2	-0.5	-42.4	142.1*	109.0	103.8
COc1ccc(CNC(=O)C2CC(c3cccc(OC)c3)=NO2)cc1 (stereo unspecified)	97.1	-4.4	5.8	3.6	8.0	x	x	x
Cc1ccccc1N1CN(Cc2ccco2)CNC1=S	93.3	4.7	1.8	-0.2	8.9	x	x	x
COc1ccc(-n2c3c(cc(C#N)c2=O)C(=O)CCC3)cc1	101.8	-4.0	3.9	-0.1	9.4	x	x	x
Cc1oc(/N=C/c2ccccc2O)c(C#N)c1C	145.9*	-5.0	3.1	-2.5	-49.1	156.9*	106.2	101.4
CCOC(=O)c1[nH]c2ccccc2c1NC(=O)CC	193.8*	8.9	3.8	x	-109.7	148.0*	108.2	96.0
CC1=NN(c2ccccc2)C(=O)C1N=Nc1ccc(C)cc1 (stereo unspecified)	136.4*	-13.1	2.9	x	-24.9	121.3	106.3	107.8
Cc1ccc(NC(=O)CN(C)CC(=O)Nc2ccccc2C(=O)Nc2ccccc2)cc1	147.4*	10.8	1.6	-3.2	-48.7	122.8	103.2	104.4
CC1CCOC2(O1)C(=O)N(CN1CCN(c3ccccc3F)CC1)c1ccccc12 (stereo unspecified)	147.8*	5.2	1.5	x	-53.7	119.5	99.2	82.5
SMILES	STAT3 act-1	STAT1 blocker	MT stabilize HCS	b-catenin transl	STAT3 inh	STAT3 act-2	NFkB act 2	STAT1 act
CN(C)S(=O)(=O)c1cccc(C(=O)N2CCc3ccccc32)c1	147.8*	3.7	4.1	x	-52.8	125.9	108.5	107.6
CCn1cc(C(=O)N2CCc3ccccc32)c(=O)c2cc(S(=O)(=O)N3CCOCC3)ccc21	145.9*	-6.9	3.0	-4.1	-41.7	128.4	105.2	99.3
CCn1cc([N+](=O)[O-])c(C(=O)N2N=C(c3ccc4ccccc4c3)CC2c2ccccc2O)n1 (stereo unspecified)	151.4*	-8.1	3.0	-0.8	-57.7	138.2*	101.7	102.3
Cc1c(C(=O)Nc2nc3ccccc3[nH]2)oc2c(Cl)cccc12	143.4*	-5.8	2.2	2.4	-45.6	177.8*	120.9*	122.1*
CCC(C(=O)Nc1ccccc1OC)n1c(C(=O)OC)cc2ccsc21 (stereo unspecified)	142.5*	14.1	5.9	-1.6	-45.1	147.9*	104.2	87.1
O=c1[nH]c(CNCc2cccnc2)nc2ccccc12	98.0	-7.7	5.2	0.0	6.7	x	x	x
Cc1ccc(C(=O)Nc2cccc(C(=O)O)c2)cc1S(=O)(=O)N1CCOCC1	80.9	19.0	2.8	-2.4	22.9	x	x	x
CCN(CC)c1ccc(NC(=O)c2cc(Cl)ccc2OC)cc1	162.2*	5.1	1.7	x	-62.5	150.7*	112.1	99.4
COc1ccc(NC(=O)COc2ccc(-c3nn(C)c(=O)c4ccccc34)cc2)cc1	94.0	-8.8	2.5	0.4	13.8	x	x	x
COc1ccccc1-c1n[nH]c(=S)n1-c1ccccc1	137.5*	1.9	1.4	-1.6	-38.5	104.0	104.3	104.8
Fc1ccc(/C=C\c2nccc3c2[nH]c2ccccc23)cc1	137.5*	-21.2	7.2	0.5	-46.4	148.2*	111.4	98.6
COc1ccc(C(=O)OCC(=O)NCc2ccccc2)c(OC)c1OC	104.6	-3.6	4.6	-0.1	-3.2	x	x	x
CC1(C)CC(=O)C2=C(C1)N(c1ccccc1C#N)C(N)=C(C#N)C2c1cccs1 (stereo unspecified)	140.2*	2.3	0.7	1.1	-46.5	149.3*	112.0	106.3
CCCc1c(C)nn(C(=O)/C(C#N)=N/Nc2ccccc2[N+](=O)[O-])c1C	98.0	-10.2	6.2	1.8	4.8	x	x	x
COc1ccc(OCCN2C(=O)c3ccccc3C2=O)cc1	86.8	-30.3	2.2	-4.2	17.8	x	x	x
Cc1cc(-c2nn3c(-c4ccccc4)nnc3s2)c2ccccc2n1	156.2*	31.4	3.2	-1.3	-65.8	139.1*	98.6	81.3
C/C(=N\Nc1nc(-c2cc(C)ccc2C)cs1)c1cc2ccccc2oc1=O	99.3	8.8	2.4	-0.2	-1.4	x	x	x
CCOC(=O)c1[nH]c2ccccc2c1NC(=O)COC	168.1*	17.9	4.6	x	-70.0	165.3*	101.3	93.3
CCOc1cc(CNc2ccc3cn[nH]c3c2)ccc1OC	174.8*	5.8	0.8	x	-78.8	160.7*	98.5	100.4

Assay outcomes as filed in PubChem BioAssay.
